The text below walks through data of ChEMBL document CHEMBL4145662, “Novel Nonsteroidal Progesterone Receptor (PR) Antagonists with a Phenanthridinone Skeleton” (ACS Med Chem Lett, 2018).

The source made the active and inactive calls. No cut-off for these calls is given here.

The species entered for data set [1] is Homo sapiens. Put plainly: Selectivity ratio of IC50 for human RORalpha1 expressed in HEK293 cells to IC50 for PR in human T47D cells assessed as inhibition of progesterone-induced alkaline phosphatase activity. The data set is classed as cell-based.
Data set [2] has as its target T1, Progesterone receptor (Homo sapiens) (UniProt P06401).
T1 sequence (whole entry): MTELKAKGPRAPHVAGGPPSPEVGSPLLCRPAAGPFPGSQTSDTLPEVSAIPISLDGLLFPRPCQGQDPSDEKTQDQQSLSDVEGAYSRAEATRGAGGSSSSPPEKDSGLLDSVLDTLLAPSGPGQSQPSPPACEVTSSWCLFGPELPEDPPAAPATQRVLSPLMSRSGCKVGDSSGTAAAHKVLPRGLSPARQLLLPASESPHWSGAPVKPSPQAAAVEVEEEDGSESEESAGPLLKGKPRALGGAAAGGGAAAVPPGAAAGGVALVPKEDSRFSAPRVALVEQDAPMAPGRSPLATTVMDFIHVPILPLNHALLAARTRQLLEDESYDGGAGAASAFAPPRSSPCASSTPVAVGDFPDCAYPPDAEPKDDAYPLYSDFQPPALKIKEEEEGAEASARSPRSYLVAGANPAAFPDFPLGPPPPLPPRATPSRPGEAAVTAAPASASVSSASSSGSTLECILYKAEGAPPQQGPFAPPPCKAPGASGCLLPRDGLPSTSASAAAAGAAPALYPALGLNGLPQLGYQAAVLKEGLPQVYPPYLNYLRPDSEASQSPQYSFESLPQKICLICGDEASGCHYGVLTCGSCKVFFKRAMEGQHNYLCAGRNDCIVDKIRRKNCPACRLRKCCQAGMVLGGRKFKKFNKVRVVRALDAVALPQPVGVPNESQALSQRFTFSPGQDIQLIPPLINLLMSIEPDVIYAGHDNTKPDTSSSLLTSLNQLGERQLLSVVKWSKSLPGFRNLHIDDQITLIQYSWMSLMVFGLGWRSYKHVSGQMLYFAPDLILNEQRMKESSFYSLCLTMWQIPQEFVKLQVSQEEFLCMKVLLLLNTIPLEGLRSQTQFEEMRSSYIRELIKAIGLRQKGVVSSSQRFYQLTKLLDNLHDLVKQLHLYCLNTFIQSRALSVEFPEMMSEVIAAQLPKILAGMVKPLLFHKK
The experiment in a line: Antagonist activity at PR in human T47D cells assessed as inhibition of progesterone-induced beta1-Na/K-ATPase expression at 0.1 to 10 uM measured after 24 hrs by Western blot analysis. The data set is classed as cell-based. A digest of the protocol: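 Validation in T47D cells by Western blotting of the β1 subunit of Na/K-ATPase, a PR-regulated protein.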

Data set [3] addresses T2, Progesterone receptor (Homo sapiens, UniProt P06401).
T2 sequence (P06401 whole entry): T1 sequence (whole entry)
Put plainly: Antagonist activity at PR in human T47D cells assessed as inhibition of progesterone-induced alkaline phosphatase activity measured after 24 hrs. In kind it is cell-based.

In data set [4] the target is T3, Oxysterols receptor LXR-alpha (Homo sapiens, UniProt Q13133).
T3 sequence (Q13133 whole entry): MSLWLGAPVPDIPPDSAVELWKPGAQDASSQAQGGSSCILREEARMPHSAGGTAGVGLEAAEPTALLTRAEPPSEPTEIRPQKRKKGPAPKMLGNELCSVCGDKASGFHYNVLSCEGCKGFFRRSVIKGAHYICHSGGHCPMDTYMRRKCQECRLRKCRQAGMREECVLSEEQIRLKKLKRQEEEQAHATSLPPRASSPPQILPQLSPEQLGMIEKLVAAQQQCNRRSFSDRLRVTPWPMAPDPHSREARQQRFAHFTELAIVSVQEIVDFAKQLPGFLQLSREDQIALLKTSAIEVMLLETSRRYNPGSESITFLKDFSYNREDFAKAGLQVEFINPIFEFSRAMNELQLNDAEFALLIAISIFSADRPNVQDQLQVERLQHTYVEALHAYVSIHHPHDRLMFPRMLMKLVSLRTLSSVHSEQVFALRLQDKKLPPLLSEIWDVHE
Put plainly: Antagonist activity at human GAL4N-fused LXRalpha LBD expressed in HEK293 cells assessed as reduction in T0901317-induced transactivation activity after 24 hrs by luciferase reporter gene assay. In kind it is cell-based.

Data set [5] deals with T2, Progesterone receptor. The experiment in a line: Displacement of [1,2,6,7-3H]progesterone from recombinant human GST-tagged PGR LBD (678 to 933 residues) expressed in baculovirus-infected insect cells measured after 24 hrs by liquid scintillation counting method.
Data set [6] deals with T2, Progesterone receptor. The experiment in a line: Agonist activity at PR in human T47D cells at 10 uM. In kind it is cell-based.
The species named for data set [7] is Homo sapiens. The experiment in a line: Selectivity ratio of IC50 for human CMX-AR expressed in HEK293 cells to IC50 for PR in human T47D cells assessed as inhibition of progesterone-induced alkaline phosphatase activity. The data set is classed as cell-based.
The target in another data set is T4, Androgen receptor (Homo sapiens, UniProt P10275).
T4 sequence (P10275 whole entry): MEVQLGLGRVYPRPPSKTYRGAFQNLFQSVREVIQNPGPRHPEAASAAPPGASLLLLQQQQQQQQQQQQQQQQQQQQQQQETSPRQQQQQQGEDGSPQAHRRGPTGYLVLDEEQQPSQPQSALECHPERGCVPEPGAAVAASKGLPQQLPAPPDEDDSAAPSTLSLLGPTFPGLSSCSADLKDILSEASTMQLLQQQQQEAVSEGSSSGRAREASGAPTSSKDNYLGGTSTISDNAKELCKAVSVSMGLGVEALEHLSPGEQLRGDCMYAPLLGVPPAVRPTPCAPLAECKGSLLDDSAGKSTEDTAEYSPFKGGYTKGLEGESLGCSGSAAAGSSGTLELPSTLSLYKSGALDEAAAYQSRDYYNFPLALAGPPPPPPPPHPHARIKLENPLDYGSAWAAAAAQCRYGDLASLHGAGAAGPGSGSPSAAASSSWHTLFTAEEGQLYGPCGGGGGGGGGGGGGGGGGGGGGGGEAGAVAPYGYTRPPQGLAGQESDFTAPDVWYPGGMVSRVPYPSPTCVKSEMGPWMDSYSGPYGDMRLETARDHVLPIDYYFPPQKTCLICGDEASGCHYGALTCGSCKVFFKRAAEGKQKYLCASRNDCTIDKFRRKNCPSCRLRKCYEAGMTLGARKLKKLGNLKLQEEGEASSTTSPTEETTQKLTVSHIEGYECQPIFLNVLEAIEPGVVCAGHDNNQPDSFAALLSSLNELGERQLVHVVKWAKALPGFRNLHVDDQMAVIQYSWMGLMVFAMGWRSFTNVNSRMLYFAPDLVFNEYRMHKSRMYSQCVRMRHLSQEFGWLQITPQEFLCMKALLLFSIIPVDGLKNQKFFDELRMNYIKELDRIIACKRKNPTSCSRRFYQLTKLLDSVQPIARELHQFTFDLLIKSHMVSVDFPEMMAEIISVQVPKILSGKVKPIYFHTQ
The experiment in a line: Antagonist activity at human CMX-AR expressed in HEK293 cells assessed as reduction in dihydrotestosterone-induced transactivation activity after 24 hrs by luciferase reporter gene assay. In kind it is cell-based. In a few lines:
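AR antagonism measured by reporter gene assay with dihydrotestosterone (0.3 nM) as agonist.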

For `Cc1cc(C(O)(C(F)(F)F)C(F)(F)F)cc2c1[nH]c(=O)c1cc(F)ccc12`, the Ratio IC50 in the data set listed under Homo sapiens [1] is greater than 300; in the data set listed under Homo sapiens [7], greater than 30. Further, the inhibition entry in data set [2] was “Active”. Moreover, the IC50 on Progesterone receptor [3] was 46 nM; in data set [4], greater than 20000 nM; on Progesterone receptor [5] it was 340 nM; at Androgen receptor, 1800 nM. Moreover, the Activity result on Progesterone receptor [6] is listed as “Not Active”.

As to `Cc1cc(C(O)(C(F)(F)F)C(F)(F)F)cc2c1[nH]c(=O)c1ccccc12`, the Ratio IC50 in the data set filed under Homo sapiens [1] and in the data set listed under Homo sapiens [7] was greater than 100 each time. In addition, the inhibition entry in data set [2] was “Active”. The 50% inhibitory concentration (IC50) at Progesterone receptor [3] is 150 nM; in data set [4] it was greater than 20000 nM; at Progesterone receptor [5], 1500 nM; on Androgen receptor, greater than 20000 nM. For the same compound, on Progesterone receptor [6], the Activity entry is recorded as “Not Active”.

As to `Cc1cc(C(O)(C(F)(F)F)C(F)(F)F)cc2c3ccc(F)cc3c(=O)n(C)c12`, the Ratio IC50 in the data set listed under Homo sapiens [1] is greater than 300; in the data set listed under Homo sapiens [7], greater than 10. In addition, in data set [2], the inhibition result was “Active”. The half-maximal inhibitory concentration (IC50) is 27 nM on Progesterone receptor [3], greater than 20000 nM in data set [4] and 150 nM at Progesterone receptor [5]. Moreover, at Progesterone receptor [6], the Activity result was “Not Active”.
